{"source": "ChEMBL document CHEMBL4330127", "about": "“Discovery of Novel Pyruvate Dehydrogenase Kinase 4 Inhibitors for Potential Oral Treatment of Metabolic Diseases” (J Med Chem, 2019)", "key": {"[1]": {"tested_on": "HCT-116", "experiment": "Induction of apoptosis in human HCT116 cells assessed as live cells at 10 uM after 24 hrs by Annexin V/propidium iodide staining based flow cytometry (reference value: 84.4%)", "assay_type": "functional"}, "[2]": {"tested_on": "RKO", "experiment": "Cell cycle arrest in human RKO cells assessed as accumulation at sub-G1 phase at 25 uM after 24 hrs propidium iodide staining based flow cytometry (reference value: 17.6%)", "assay_type": "functional"}, "[3]": {"tested_on": "HCT-116", "experiment": "Cell cycle arrest in human HCT116 cells assessed as accumulation at G1/G0 phase at 10 uM after 24 hrs propidium iodide staining based flow cytometry (reference value: 42%)", "assay_type": "functional", "procedure,_shortened": "(§1)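 HCT116 and RKO cells were treated with compound alone or with oxaliplatin for 24 h before harvest. Cells were stained with propidium iodide, and DNA content was analysed by flow cytometry. Cell-cycle phase populations, including sub-G1, are given as percentages.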"}, "[4]": {"target": "Cytochrome P450 2C19 (Homo sapiens, UniProt P33261)", "sequence (P33261 whole entry)": "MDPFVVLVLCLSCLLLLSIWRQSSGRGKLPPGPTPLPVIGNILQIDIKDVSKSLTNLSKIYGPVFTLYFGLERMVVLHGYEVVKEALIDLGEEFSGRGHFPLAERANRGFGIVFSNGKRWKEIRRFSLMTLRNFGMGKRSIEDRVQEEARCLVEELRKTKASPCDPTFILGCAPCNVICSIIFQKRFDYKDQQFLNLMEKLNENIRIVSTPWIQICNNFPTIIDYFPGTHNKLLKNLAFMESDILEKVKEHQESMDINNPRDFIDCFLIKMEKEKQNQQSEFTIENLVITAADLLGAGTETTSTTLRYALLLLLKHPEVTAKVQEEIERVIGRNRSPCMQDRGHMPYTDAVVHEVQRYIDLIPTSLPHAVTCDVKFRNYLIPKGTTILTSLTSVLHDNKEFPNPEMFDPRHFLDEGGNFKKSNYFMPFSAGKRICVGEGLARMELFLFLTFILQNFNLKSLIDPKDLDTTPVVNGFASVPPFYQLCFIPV", "experiment": "Inhibition of CYP2C19 in human liver microsomes assessed as reduction in omeprazole hydroxylation by tandem mass spectrometry analysis", "assay_type": "ADME", "procedure,_shortened": "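Pooled human liver microsomes incubated with compound at 0–50 μM final; CYP probe activities (phenacetin O-deethylation for 1A2, tolbutamide 4-hydroxylation for 2C9, omeprazole hydroxylation for 2C19, dextromethorphan O-demethylation for 2D6) run as a cocktail incubation and quantified by tandem MS; duplicates; IC50 derived.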"}, "[5]": {"experiment": "Metabolic stability in rat liver microsomes assessed as parent compound remaining after 30 mins by LC-MS/MS analysis", "assay_type": "ADME, Microsome", "conditions": "read-out: Stability"}, "[6]": {"tested_on": "HCT-116", "experiment": "Induction of apoptosis in human HCT116 cells assessed as necrotic cells at 25 uM after 24 hrs by Annexin V/propidium iodide staining based flow cytometry (reference value: 2.92%)", "assay_type": "functional"}, "[7]": {"tested_on": "RKO", "experiment": "Cell cycle arrest in human RKO cells assessed as accumulation at S phase at 50 uM after 24 hrs propidium iodide staining based flow cytometry (reference value: 19.2%)", "assay_type": "functional"}, "[8]": {"tested_on": "RKO", "experiment": "Cell cycle arrest in human RKO cells assessed as accumulation at G2/M phase at 25 uM after 24 hrs propidium iodide staining based flow cytometry (reference value: 23.3%)", "assay_type": "functional", "procedure,_shortened": "as §1"}, "[9]": {"tested_on": "HCT-116", "experiment": "Induction of apoptosis in human HCT116 cells assessed as late apoptotic cells at 50 uM after 24 hrs by Annexin V/propidium iodide staining based flow cytometry (reference value: 8.36%)", "assay_type": "functional"}, "[10]": {"tested_on": "RKO", "experiment": "Cell cycle arrest in human RKO cells assessed as accumulation at G1/G0 phase at 25 uM after 24 hrs in presence of oxaliplatin propidium iodide staining based flow cytometry (reference value: 44.3%)", "assay_type": "functional", "procedure,_shortened": "as §1"}, "[11]": {"tested_on": "HCT-116", "experiment": "Induction of apoptosis in human HCT116 cells assessed as early apoptotic cells at 50 uM after 24 hrs by Annexin V/propidium iodide staining based flow cytometry (reference value: 4.36%)", "assay_type": "functional"}, "[12]": {"tested_on": "HCT-116", "experiment": "Cell cycle arrest in human HCT116 cells assessed as accumulation at sub-G1 phase at 10 uM after 24 hrs propidium iodide staining based flow cytometry (reference value: 17.8%)", "assay_type": "functional", "procedure,_shortened": "as §1"}, "[13]": {"tested_on": "RKO", "experiment": "Antiproliferative activity against human RKO cells up to 50 uM up to 72 hrs by CCK8 assay", "assay_type": "functional, cell-based", "procedure,_shortened": "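HCT116 and RKO cells were treated with compound alone or with oxaliplatin and grown for 0–72 h. Viability was read by CCK-8 colorimetry at 450 nm.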"}, "[14]": {"tested_on": "RKO", "experiment": "Induction of apoptosis in human RKO cells assessed as necrotic cells at 10 uM after 24 hrs by Annexin V/propidium iodide staining based flow cytometry (reference value: 0.56%)", "assay_type": "functional"}, "[15]": {"tested_on": "RKO", "experiment": "Cell cycle arrest in human RKO cells assessed as accumulation at S phase at 25 uM after 24 hrs in presence of oxaliplatin propidium iodide staining based flow cytometry (reference value: 4.5%)", "assay_type": "functional"}, "[16]": {"tested_on": "RKO", "experiment": "Cell cycle arrest in human RKO cells assessed as accumulation at G1/G0 phase at 10 uM after 24 hrs propidium iodide staining based flow cytometry (reference value: 39.9%)", "assay_type": "functional", "procedure,_shortened": "as §1"}, "[17]": {"tested_on": "CHO-K1", "experiment": "Cytotoxicity against CHOK1 cells", "assay_type": "cell-based", "conditions": "Cricetulus griseus"}, "[18]": {"target": "UDP-glucuronosyltransferase 1A4 (Homo sapiens, UniProt P22310)", "sequence (P22310 whole entry)": "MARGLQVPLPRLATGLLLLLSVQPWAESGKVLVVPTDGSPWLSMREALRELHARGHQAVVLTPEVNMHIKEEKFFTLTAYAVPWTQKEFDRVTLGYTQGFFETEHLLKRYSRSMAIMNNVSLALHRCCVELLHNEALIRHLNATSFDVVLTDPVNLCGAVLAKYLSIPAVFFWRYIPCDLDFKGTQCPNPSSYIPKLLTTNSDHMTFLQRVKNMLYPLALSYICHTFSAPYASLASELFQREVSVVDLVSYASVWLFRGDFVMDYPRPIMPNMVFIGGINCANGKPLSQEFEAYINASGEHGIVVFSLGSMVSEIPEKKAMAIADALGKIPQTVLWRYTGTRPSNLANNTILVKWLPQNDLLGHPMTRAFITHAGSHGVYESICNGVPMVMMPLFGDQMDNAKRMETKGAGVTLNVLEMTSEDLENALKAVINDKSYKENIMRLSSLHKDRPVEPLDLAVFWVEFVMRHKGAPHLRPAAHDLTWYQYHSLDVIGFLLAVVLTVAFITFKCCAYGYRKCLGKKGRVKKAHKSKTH", "experiment": "Inhibition of UGT1A4 in human liver microsomes assessed as reduction in trifluoperazine N-glucuronidation by tandem mass spectrometry analysis", "assay_type": "ADME", "procedure,_shortened": "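Pooled human liver microsomes; test compound at final 0–50 μM in a cocktail incubation with probe substrates: midazolam 1′-hydroxylation (CYP3A), SN-38 glucuronidation (UGT1A1), trifluoperazine N-glucuronidation (UGT1A4), mycophenolic acid glucuronidation (UGT1A9), naloxone 3-glucuronidation (UGT2B7). Metabolites measured by tandem MS; IC50 determined; duplicate.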"}, "[19]": {"tested_on": "HCT-116", "experiment": "Cell cycle arrest in human HCT116 cells assessed as accumulation at S phase at 50 uM after 24 hrs propidium iodide staining based flow cytometry (reference value: 18%)", "assay_type": "functional", "procedure,_shortened": "as §1"}, "[20]": {"tested_on": "HCT-116", "experiment": "Induction of apoptosis in human HCT116 cells assessed as increase in cleaved-PARP expression at 10 to 50 uM after 24 hrs by Western blot analysis", "assay_type": "functional, cell-based", "procedure,_shortened": "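HCT116 and RKO cells given a range of compound doses for 24 h; lysates probed by Western blot for apoptosis-related proteins (p53, BAX, BCLxL).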"}, "[21]": {"experiment": "Clearance in rat at 5 mg/kg, iv", "assay_type": "ADME, organism-based", "conditions": "in vivo", "procedure,_shortened": "(§2)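 Male rats given a single dose, 5 mg/kg intravenously or 10 mg/kg orally. Plasma PK parameters were reported as mean ± SD: AUCt, AUC∞, Cmax, Tmax, T1/2, CL, Vss and oral bioavailability F.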"}, "[22]": {"tested_on": "Mus musculus", "experiment": "Antidiabetic activity in high-fat diet induced obese C57BL/6J mouse assessed as reduction in blood glucose level at 100 mg/kg, po administered for 1 week starting from week 4 post high fat diet followed by glucose challenge and measured up to 120 mins by IPGTT", "assay_type": "functional, organism-based", "procedure,_shortened": "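Eight-week-old C57BL/6J mice were fed a high-fat diet (60% kcal fat, 0.5% cholesterol, 10% fructose) for 4 weeks. From week 4 they were dosed orally for 1 week (n = 6 per group), with sitagliptin 10 mg/kg as comparator. An intraperitoneal glucose tolerance test (1.5 g/kg glucose) followed, and the area under the curve was calculated.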"}, "[23]": {"tested_on": "HCT-116", "experiment": "Induction of apoptosis in human HCT116 cells assessed as early apoptotic cells at 25 uM after 24 hrs by Annexin V/propidium iodide staining based flow cytometry (reference value: 4.36%)", "assay_type": "functional"}, "[24]": {"tested_on": "Mast cell", "experiment": "Inhibition of degranulation in IgE-labeled bone marrow-derived mast cells (unknown origin) assessed as reduction in beta-hexosaminidase release by measuring absorbance at 10 uM preincubated for 1 hr followed by HSA stimulation and measured after 15 mins (reference value: 0.26 +/- 0.025)", "assay_type": "functional"}, "[25]": {"experiment": "AUCt in rat at 10 mg/kg, po", "assay_type": "ADME, organism-based", "conditions": "in vivo", "procedure,_shortened": "as §2"}, "[26]": {"tested_on": "HCT-116", "experiment": "Cell cycle arrest in human HCT116 cells assessed as accumulation at S phase at 10 uM after 24 hrs propidium iodide staining based flow cytometry (reference value: 18%)", "assay_type": "functional", "procedure,_shortened": "as §1"}, "[27]": {"tested_on": "HCT-116", "experiment": "Cell cycle arrest in human HCT116 cells assessed as accumulation at sub-G1 phase at 25 uM after 24 hrs propidium iodide staining based flow cytometry (reference value: 17.8%)", "assay_type": "functional", "procedure,_shortened": "as §1"}, "[28]": {"tested_on": "HCT-116", "experiment": "Cell cycle arrest in human HCT116 cells assessed as accumulation at sub-G1 phase at 50 uM after 24 hrs propidium iodide staining based flow cytometry (reference value: 17.8%)", "assay_type": "functional", "procedure,_shortened": "as §1"}, "[29]": {"tested_on": "HCT-116", "experiment": "Induction of apoptosis in human HCT116 cells assessed as late apoptotic cells at 25 uM after 24 hrs in presence of oxaliplatin by Annexin V/propidium iodide staining based flow cytometry (reference value: 14.2%)", "assay_type": "functional"}}, "note": "The source made the active and inactive calls. No cut-off for these calls is given here."}
{"smiles": "Cl.O=C1c2ccccc2C(=O)c2c1cccc2-c1cnn(C2CCNCC2)c1", "values": [{"measurement": "Activity", "setting": "[1]", "result": 77.9, "unit": "%"}, {"measurement": "Activity", "setting": "[2]", "result": 58.7, "unit": "%"}, {"measurement": "Activity", "setting": "[3]", "result": 41.6, "unit": "%"}, {"measurement": "IC50", "setting": "[4]", "result": 42.4, "unit": "µM"}, {"measurement": "remaining at 0.5 h", "setting": "[5]", "result": 67.8, "unit": "%"}, {"measurement": "Activity", "setting": "[6]", "result": 19.6, "unit": "%"}, {"measurement": "Activity", "setting": "[7]", "result": 2.7, "unit": "%"}, {"measurement": "Activity", "setting": "[8]", "result": 21.6, "unit": "%"}, {"measurement": "Activity", "setting": "[9]", "result": 54.5, "unit": "%"}, {"measurement": "Activity", "setting": "[10]", "result": 8.2, "unit": "%"}, {"measurement": "Activity", "setting": "[11]", "result": 4.1, "unit": "%"}, {"measurement": "Activity", "setting": "[12]", "result": 14.4, "unit": "%"}, {"measurement": "Activity", "setting": "[13]", "result": "Active"}, {"measurement": "Activity", "setting": "[14]", "result": 0.89, "unit": "%"}, {"measurement": "Activity", "setting": "[15]", "result": 5.2, "unit": "%"}, {"measurement": "Activity", "setting": "[16]", "result": 46.7, "unit": "%"}, {"measurement": "IC50", "setting": "[17]", "result": 36, "unit": "µM"}, {"measurement": "IC50", "setting": "[18]", "result": "> 50", "unit": "µM"}, {"measurement": "Activity", "setting": "[19]", "result": 5.3, "unit": "%"}, {"measurement": "Activity", "setting": "[20]", "result": "Active"}, {"measurement": "clearance", "setting": "[21]", "result": 11.4, "unit": "mL/min/kg"}, {"measurement": "Activity", "setting": "[22]", "result": "Active"}, {"measurement": "Activity", "setting": "[23]", "result": 7.1, "unit": "%"}, {"measurement": "OD", "setting": "[24]", "result": 0.2}, {"measurement": "AUC(0-t)", "setting": "[25]", "result": 8920, "unit": "ng·h/mL"}, {"measurement": "Activity", "setting": "[26]", "result": 29.1, "unit": "%"}, {"measurement": "Activity", "setting": "[27]", "result": 32.5, "unit": "%"}, {"measurement": "Activity", "setting": "[28]", "result": 78.2, "unit": "%"}, {"measurement": "Activity", "setting": "[29]", "result": 21.8, "unit": "%"}]}
